Compound activity as filed in PubChem BioAssay.
In the library only some 4.1% were active in any assay of this set; here they are far more common.
Dynein cargo inh: inhibitors of GR-EGFP nuclear translocation, primary screen, dynein cargo transport inhibitor project, imaging, high-content, 3617.4 mouse cells | 220,000 compounds, 0.47% hits | z-score, hits read low | test concentration mostly 20 µM; stimulated with dexamethasone, 1 µM; hits give low values | AID 1381, 2008;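 active means plate z-score of nuclear minus cytoplasmic receptor signal below a set negative limit, without overly bright fluorescence or cell loss, cut at about -3.5 in these data, passing the limit was not always enough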;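 further: z-score of nuclear minus cytoplasmic ring GR-EGFP intensity difference per well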
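Also added: dexamethasone, 1.0 µM final. Medium: tet-free, stripped-serum medium. Detection: fixed, Hoechst-stained cells imaged at 10x for EGFP. Read-out: nuclear-to-cytoplasmic GR-EGFP distribution per well. Times: induction 48 h, compound 1 h, agonist 30 min.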
ROMK mod: ROMK potassium channel modulators, primary screen, cell-based, thallium flux, MLSMR library; B-score at 10 µM; Tet-inducible ROMK, thallium flux fluorescence; actives lie on both sides; 130,000 compounds, 2% hits;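 active means signal ratio slope over the read window, or its plate-corrected B-score, at least 3 SD from the plate mean, either direction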;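 further: B-score of the F/F0 ratio slope over 7 to 12 s after thallium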
Target sequence (P48048 whole entry, looked up): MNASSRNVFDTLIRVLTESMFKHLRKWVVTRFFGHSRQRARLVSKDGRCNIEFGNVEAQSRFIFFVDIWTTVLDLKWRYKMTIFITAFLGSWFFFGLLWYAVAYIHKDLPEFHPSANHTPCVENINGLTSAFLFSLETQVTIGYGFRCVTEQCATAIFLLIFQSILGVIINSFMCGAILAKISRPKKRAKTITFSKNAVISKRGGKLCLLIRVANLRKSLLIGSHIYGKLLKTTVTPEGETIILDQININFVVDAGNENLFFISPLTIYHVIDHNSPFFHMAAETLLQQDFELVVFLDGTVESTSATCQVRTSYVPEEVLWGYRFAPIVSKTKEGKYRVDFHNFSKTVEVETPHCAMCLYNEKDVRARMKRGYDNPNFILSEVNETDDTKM
Cl transport mod: KCC2 cotransporter modulators, thallium flux, primary screen, cell-based, HEK293 KCC2, FluoZin-2 fluorescence, MLSMR; Solute carrier family 12 member 5 (Homo sapiens), Q9H2X9; B-score of Tl+ flux slope (higher = more flux/activation; lower = inhibition) at 10 µM; KCC2 cells, thallium flux FluoZin-2 fluorescence; 190,000 compounds, 2.2% hits;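 active means thallium flux slope and its plate-corrected score both differing from the plate sample mean at a set confidence after two filtering rounds, in either direction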;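 further: slope of fluorescence scaled to starting intensity during 10 to 20 s after thallium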
Redox H2O2 prof: compounds producing H2O2 with reducing agent – biochemical, NIH compound library profiling, artefact control for MLSCN library redox annotation, primary screen | activation, % at 10 µM | AID 878, 2007 | DTT-dependent redox cycling H2O2, phenol red/HRP absorbance; 100% = 100 µM peroxide control, 0% = buffer | 200,000 compounds, 0.03% hits;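 active means activation of at least 50% relative to the plate's high and low controls in the primary single-dose screen; inactive means activation below 50%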;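 further: compound incubated with DTT at 0.8 mM final as the reducing agent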
Autophagy HCS: autophagy modulators in MEF cells, primary screen, imaging, high-content, MEF GFP-LC3 | MEF GFP-LC3 puncta imaging; test concentration mostly 10 µM | calls only at 10 µM (by protocol) | 190,000 compounds, 0.98% hits | AID 463193, 2010;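 active means percentage of spot-positive cells more than 3 SD above its plate mean, without a fluorescence outlier flag or 80% toxicity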;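 further: spot-positive cell cutoff set from DMSO-treated cells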
* = called active by the depositor; i = inactive; . = not tested or not shown; + = active, no number.

SMILES | Dynein cargo inh | ROMK mod | Cl transport mod | Redox H2O2 prof | Autophagy HCS
CNC(=S)N/N=C(\C)c1ccc(Cl)s1 | 2.99 | . | 12.7* | 0.4 | i
COc1ccc(CNCCc2ccc(Cl)cc2)cc1OCc1ccccc1 | -0.632 | -1.17 | 0.563 | -0.9 | +
Cc1ccc(-n2nnnc2SCc2nc3sc(C)c(C)c3c(=O)[nH]2)cc1 | -1.02 | 0.0936 | 1.53 | 0.2 | +
Cc1cc(C)n(-c2nc3ccccc3c(=O)n2OCC(=O)OCc2ccccc2)n1 | -0.51 | -1.6 | -1.64 | 3.3 | +
N#Cc1sc2nc(-c3cccs3)cc(-c3ccc(Cl)cc3)c2c1N | 1.66 | -1.23 | 0.561 | -2.9 | +
Cc1ccc(-c2nc(=S)c3c(n2Cc2ccco2)CCCC3)cc1 | 0.526 | 0.497 | 24.7* | -1.9 | i
Cc1cc(C)c2c(=O)c(/C=C3\NC(=S)NC3=O)coc2c1 | 0.0986 | . | . | . | .
Cc1ccc(/C=N\NC(=O)c2cc([N+](=O)[O-])cc([N+](=O)[O-])c2)o1 | -0.0824 | . | 4.72* | 0.5 | i
CCCc1[nH]n(-c2ccc([N+](=O)[O-])cc2)c(=O)c1C(C)=NCc1ccncc1 | -0.296 | . | -0.0168 | . | .
CCn1c(NC(=S)Nc2ccccc2)nc2ccccc21 | -0.527 | . | 13* | 2.9 | i
Cc1cc(NC(=O)C2CC(=O)N(c3ccccc3)C2)no1 (stereo unspecified) | 2.45 | . | 0.248 | 0.4 | i
CCOc1ccc(OCCOCCNCCOC)cc1 | -1 | 0.176 | 0.112 | 0.0 | i
CCC1CN(C(=O)Nc2ccc(C)cc2)c2cc(C)ccc2O1 (stereo unspecified) | -0.885 | -0.809 | 0.263 | 0.6 | +
CCN(CC)c1ccc2cc(-c3nnc(-c4ccncc4)o3)c(=O)oc2c1 | 0.915 | . | i | 0.8 | +
Cc1ccc2nc(-c3ccccc3)c(-c3ccccc3)nc2c1 | 0.794 | 0.107 | 0.0482 | 0.1 | i
CCN(CC)C(=O)CS(=O)(=O)CC(=O)Nc1cc(OCCOC)c(Cl)cc1Cl | -0.479 | . | 1.37 | -1.3 | i
OC(CNCCc1ccccc1)COc1ccc(OCC(O)CNCCc2ccccc2)cc1 (stereo unspecified) | 5.19 | . | 0.743 | . | .
Cc1ccc(CN2C(=O)CCC2C(=O)NCc2ccccc2Cl)cc1 (stereo unspecified) | 1.14 | 0.315 | -0.389 | -0.3 | i
Clc1ccccc1-c1nc2ccccc2c2nc3ccccc3n12 | 0.00223 | . | 0.77 | -0.2 | +
CCc1nnc2n1N=C(c1ccc(-c3cc(Cl)ccc3Cl)o1)CS2 | 0.00851 | . | 0.119 | 0.0 | +
S=c1[nH]nc(-c2ccco2)n1/N=C/c1cccc(Cl)c1Cl | -0.998 | 0.469 | 48.8* | -0.6 | i
COCC(=O)N(Cc1ccco1)c1nnc(C2CCOC2)s1 (stereo unspecified) | -0.969 | 0.116 | . | 0.0 | +
Cc1cccc(NC(=O)c2csnn2)n1 | 1.49 | -0.809 | 0.0115 | -0.5 | i
CCCCNC(=S)N(C)/N=C/c1c(C)[nH]c2ccccc12 | -0.12 | 0.0443 | 1.19 | . | +
O=C(c1ccc(Cl)c(S(=O)(=O)N2CCCC2)c1)N1CCN(c2ncccn2)CC1 | 0.582 | 0.0258 | -0.606 | -0.5 | i
SMILES | Dynein cargo inh | ROMK mod | Cl transport mod | Redox H2O2 prof | Autophagy HCS
N/C(=N\O)c1ccccc1N1CCCCC1 | 0.121 | 0.245 | -0.224 | 0.3 | i
CN(C(=O)CS(=O)(=O)c1cccc(Cl)c1)c1ccccc1 | 2.57 | -1.48 | 0.185 | -1.0 | i
c1ccc(-c2cn3nc(-c4ccccc4)c(-c4ccccc4)nc3n2)cc1 | -0.357 | . | . | 0.2 | +
O=C(CSc1nc2ccccc2s1)N1CCN(C(=O)c2ccco2)CC1 | -0.0394 | . | -0.0157 | 1.1 | i
C(=N\N1CCN(Cc2cccc3ccccc23)CC1)/c1ccco1 | 1.96 | -1.7 | -0.973 | -0.3 | +
CCCc1noc2c1C(c1cc(Br)ccc1F)C(C#N)=C(N)N2 (stereo unspecified) | 0.319 | 0.00239 | 0.0417 | 0.4 | i
CC(=O)c1c(C)[nH]c(C(=O)CSc2ncnc3sc(-c4ccccc4)cc23)c1C | -0.898 | . | 28.8* | -0.6 | i
COc1ccc(-c2nnc(Nc3nc4c(OC)cccc4s3)o2)c(OC)c1 | 0.719 | 7.32* | 84.8* | 0.6 | i
CN(Cc1cccs1)C(=O)Cn1cnc2ccccc2c1=O | -0.522 | -0.684 | -0.0775 | -0.5 | +
Cc1ccccc1N1C(=O)C(Cc2ccc(F)cc2)S/C1=C(\C#N)C(N)=O (stereo unspecified) | -0.21 | . | 0.12 | . | .
O=C(Nc1ccc(Cc2ccncc2)cc1)c1ccc(Br)o1 | 0.029 | . | -0.497 | 0.7 | +
CC(=O)Nc1ccc(/C=N/N2CCCCC2)cc1 | -0.604 | -0.00707 | -0.63 | -1.0 | i
Cc1cccc(C)c1-n1c(C)cc(/C=N\Nc2ccc([N+](=O)[O-])cn2)c1C | 0.185 | -1.64 | . | 0.8 | +
Cc1cccc(N/C(N)=N/c2nc(C)cc(=O)[nH]2)c1 | 2.03 | . | -0.18 | -1.1 | i
CCN1C(=O)/C(=C/c2ccc(N3CCCC3)cc2)NC1=S | -2.1 | -0.555 | 4.11 | 0.2 | +
Cc1ccc(NS(=O)(=O)c2cc(NC(=O)c3cc4c(s3)CCCC4)ccc2C)c(C)c1 | 0.137 | -1.05 | -1.64 | 0.2 | i
CCN(CCn1cccn1)C(=O)c1cc(COc2c(F)cccc2F)on1 | -0.266 | 0.208 | -1.5 | 1.9 | i
O=Cc1ccc(-c2ccc([N+](=O)[O-])cc2Cl)o1 | -0.378 | 0.577 | 0.00435 | -1.5 | i
CC[C@@H](C)[C@H](NC(=O)OC(C)(C)C)c1nnc(S(=O)(=O)Cc2cc(C)ccc2C)o1 | -2.5 | -1.52 | -6.42* | 0.2 | i
COc1ccc(/C=C2\C(=O)NC(=S)N2C(=O)c2ccc(F)cc2)cc1 | 3.15 | . | 3.41* | -0.1 | i
Cn1c(=O)c(C(=S)NC(=O)C2CC2)c(N)n(Cc2ccccc2)c1=O | -0.515 | 1.24 | 10.5* | 2.4 | i
COc1cc(C2C3=C(CC(C)(C)CC3=O)OC3=C2C(=O)CC(C)(C)C3)cc([N+](=O)[O-])c1O | 0.675 | 0.0175 | 0.0593 | -0.6 | i
CCOc1ccc(/C=C2/SC(=O)NC2=S)cc1 | -0.263 | 4.36* | 68.5* | -0.5 | i
O=C(COC(=O)c1cccnc1Cl)NCCC1=CCCCC1 | -0.698 | -0.167 | 0.71 | -0.2 | i
COc1cc(OC)cc(C(=O)NNC(=O)CCc2ccccc2)c1 | -0.722 | 0.788 | -0.26 | -0.8 | i
CCc1nc(Sc2nnnn2-c2ccccc2)c2c3c(sc2n1)CCCC3 | -0.151 | -0.09 | -1.14 | 0.2 | i
CCOC(=O)/C(C#N)=C\c1cccnc1 | -0.306 | -0.288 | -0.619 | -0.5 | i
